Assay type in all cases: functional, cell-based
One test concerns MDA-MB-231. Briefly: Cytotoxicity against human MDA-MB-231 cells assessed as growth inhibition after 24 to 72 hrs by MTT assay. Put shortly:
(§1)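 About 5000 cells/well were grown 24 h in RPMI-1640 with 10% FBS, then given fresh medium with compound at various concentrations (from 10 mM DMSO stocks) for 24, 48 and 72 h. MTT (5 mg/mL stock) was added for 2 h and formazan dissolved in DMSO. Absorbance was read at 595 nm and expressed as percent proliferation versus DMSO control.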
(Formazan colour is commonly taken as a measure of viable cells.)

A further test concerns MCF7. Put plainly: Cytotoxicity against human MCF7 cells assessed as growth inhibition after 24 to 72 hrs by MTT assay. Summed up: as §1
The subject of another test is MDA-MB-468. Briefly: Cytotoxicity against human MDA-MB-468 cells assessed as growth inhibition after 24 to 72 hrs by MTT assay. Summed up:
as §1

Test [1] in a line: Cytotoxicity against human H1299 cells assessed as growth inhibition after 24 to 72 hrs by MTT assay. The following applies: NCI-H1299. Put shortly:
as §1

Each structure is given as a SMILES string. A value given as a limit tells only on which side of the number the result lay.

Take `COC(=O)c1cc2c3ccccc3[nH]c2c2cn(-c3ccc(Cl)cc3)c[n+]12`: the IC50 (in general, the concentration that inhibits the measured activity by half) in the test on MDA-MB-231 amounted to 9.38 µM; in the test with MCF7 it was 25.7 µM; in the test on MDA-MB-468 it was 10.2 µM; in test [1], 15.4 µM.

Regarding `COC(=O)c1cc2c3ccccc3[nH]c2c2cn(-c3ccccc3Br)c[n+]12`, the IC50 in the test with MDA-MB-231 is 20.7 µM; in the test with MCF7, above 30 µM; in the test with MDA-MB-468, 11 µM; in test [1], above 30 µM.

For `COC(=O)c1cc2c3ccccc3[nH]c2c2cn(-c3ccc(C)cc3Cl)c[n+]12`, the IC50 is 14 µM in the test on MDA-MB-231, above 30 µM in the test on MCF7, above 30 µM with MDA-MB-468 and above 30 µM in test [1].

As to `CCN(CC)CCn1cc2c3[nH]c4ccccc4c3cc(C(=O)OC)[n+]2c1`, the IC50 (in the test with MDA-MB-231; in the test with MCF7; with MDA-MB-468; in test [1]) was above 30 µM each time.

On to `COC(=O)c1cc2c3ccccc3[nH]c2c2cn(Cc3ccc(F)cc3)c[n+]12`, for which the IC50 in the test with MDA-MB-231 is 12.8 µM; with MCF7, above 30 µM; in the test with MDA-MB-468, above 30 µM; in test [1], above 30 µM.

On to `COC(=O)c1cc2c3ccccc3[nH]c2c2cn(-c3ccc(Cl)cc3C)c[n+]12`, for which the IC50 is 23.4 µM in the test with MDA-MB-231, above 30 µM in the test on MCF7, 20.2 µM in the test on MDA-MB-468 and above 30 µM in test [1].

On to `COC(=O)c1cc2c3ccccc3[nH]c2c2cn(-c3ccc(OC)c(OC)c3)c[n+]12`, for which the IC50 was 29.9 µM in the test on MDA-MB-231, above 30 µM in the test on MCF7, 11.5 µM in the test on MDA-MB-468 and 16.4 µM in test [1].

Take `COC(=O)c1cc2c3ccccc3[nH]c2c2cn(-c3ccccc3I)c[n+]12`: the concentration for half-maximal inhibition (IC50) was determined as 7.8 µM in the test with MDA-MB-231, 5.96 µM in the test with MCF7, 8.02 µM in the test with MDA-MB-468 and 6.46 µM in test [1].

For the molecule `COC(=O)c1cc2c3ccccc3[nH]c2c2cn(Cc3ccccc3)c[n+]12`, the IC50 with MDA-MB-231 was 11.8 µM; in the test with MCF7 it was 6.26 µM; in the test on MDA-MB-468 it was above 9.27 µM; in test [1], 23.7 µM.

Turning to `COC(=O)c1cc2c3ccccc3[nH]c2c2cn(C3CCCCC3)c[n+]12`, the IC50 is above 30 µM in the test on MDA-MB-231, above 30 µM with MCF7, 18.2 µM with MDA-MB-468 and above 30 µM in test [1].

For the molecule `COC(=O)c1cc2c3ccccc3[nH]c2c2cn(Cc3ccc(C)cc3)c[n+]12`, the IC50 was 11.2 µM in the test on MDA-MB-231, above 30 µM in the test on MCF7, above 30 µM with MDA-MB-468 and above 30 µM in test [1].

As to `COC(=O)c1cc2c3ccccc3[nH]c2c2cn(-c3ccccc3)c[n+]12`, the IC50 was above 30 µM in the test on MDA-MB-231, above 30 µM in the test on MCF7, 5.82 µM in the test with MDA-MB-468 and 8.87 µM in test [1].

With `COC(=O)c1cc2c3ccccc3[nH]c2c2cn(-c3cccc(C(F)(F)F)c3)c[n+]12`, the IC50 is 14.6 µM in the test on MDA-MB-231, above 30 µM with MCF7, 10.5 µM in the test on MDA-MB-468 and 10.9 µM in test [1].

`COC(=O)c1cc2c3ccccc3[nH]c2c2cn(-c3cccc(Br)c3)c[n+]12`: the IC50 with MDA-MB-231 is 17.9 µM; with MCF7 it was above 30 µM; with MDA-MB-468, 15.1 µM; in test [1], 26.9 µM.

On to `COC(=O)c1cc2c3ccccc3[nH]c2c2cn(CCc3ccccc3)c[n+]12`, for which the half-inhibitory concentration (IC50) (with MDA-MB-231; in the test with MCF7; in the test with MDA-MB-468; in test [1]) was above 30 µM each time.

For the molecule `COC(=O)c1cc2c3ccccc3[nH]c2c2cn(C34CC5CC(CC(C5)C3)C4)c[n+]12`, the IC50 (in the test with MDA-MB-231; with MCF7; in the test with MDA-MB-468; in test [1]) was above 30 µM throughout.

Consider `C=CCn1cc2c3[nH]c4ccccc4c3cc(C(=O)OC)[n+]2c1`, for which the IC50 in the test with MDA-MB-231 is 23 µM; in the test with MCF7, above 30 µM; in the test with MDA-MB-468, above 30 µM; in test [1] it was above 30 µM.

`COC(=O)c1cc2c3ccccc3[nH]c2c2cn(C3CC3)c[n+]12`: the IC50 (in the test with MDA-MB-231; in the test on MCF7; in the test with MDA-MB-468; in test [1]) was above 30 µM each time.

`COC(=O)c1cc2c3ccccc3n(Cc3cc(OC)c(OC)c(OC)c3)c2c2cn(-c3ccc(Cl)cc3)c[n+]12`: the IC50 (in the test on MDA-MB-231; in the test with MCF7; in the test on MDA-MB-468; in test [1]) was above 30 µM in each case.

As for `COC(=O)c1cc2c3ccccc3[nH]c2c2cn(-c3ccc(F)cc3Br)c[n+]12`, the IC50 came out at 10.8 µM in the test with MDA-MB-231, 13.3 µM in the test on MCF7, 9.51 µM in the test on MDA-MB-468 and 16.4 µM in test [1].

For the origin of these results see ChEMBL document CHEMBL3425411, “Synthesis of β-Carboline-Based N-Heterocyclic Carbenes and Their Antiproliferative and Antimetastatic Activities against Human Breast Cancer Cells” (J Med Chem, 2015).
